These results are taken from paper PMC12282411 (Virologica Sinica, 2025).

Where a chain is given by its changes, count along the chain named. Structures can show the parent of a compound that is named as a salt.

Series [1] has as its system DENV 2. The series is described as follows: microbe, parasite or virus in culture. It is filed as cell-based. Particulars: for EC50: Dengue virus, BHK-21, 48 h, read-out: EC50 (BHK-21 μM); for SI (CC50/EC50): selective index, BHK-21 CC50 / BHK-21 EC50.
Series [2] deals with DENV 2. The series is described as follows: Antiviral assay on Huh 7 cells. Type of series: cell-based. Particulars: Dengue virus, Huh-7, 48 h, read-out: EC50 (Huh 7 μM). Summed up:
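Huh 7 cells were seeded at 4×10^4/well and grown overnight at 37 °C, 5% CO₂. Test compound was serially diluted threefold from 50 µM in DMEM with 2% FBS and added to cells for 1 h. DENV 2 was added at MOI 1 for 1 h, then the inoculum was removed, cells washed with PBS, and compound re-added. After two days, supernatant viral RNA was quantified by one-step SYBR RT-qPCR against an NS5A standard curve.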

The target of another series is T1, NS2B-NS3pro (Dengue virus type 2, UniProt P29990, M1488V).
T1 sequence (P29990 with tags, fused parts or gaps T1441G/I1442G/L1443G/I1444G/R1445S/T1446G/DEL1448-1473/Q1474G/R1475G/M1488V): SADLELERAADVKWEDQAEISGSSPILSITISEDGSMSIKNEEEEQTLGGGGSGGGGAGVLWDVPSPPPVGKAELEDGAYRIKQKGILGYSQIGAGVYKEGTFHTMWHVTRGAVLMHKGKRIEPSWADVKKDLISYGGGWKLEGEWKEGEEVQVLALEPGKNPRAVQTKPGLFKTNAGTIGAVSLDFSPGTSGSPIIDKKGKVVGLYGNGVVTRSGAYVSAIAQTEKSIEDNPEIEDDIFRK
It is filed as binding, DENV 2. Particulars: SPR.

Another series can be described thus: Pharmacokinetics in rats. It is filed as in vivo, Sprague-Dawley rats. Particulars: SD rats, i.v. as a reference. The gist of the method: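 Male Sprague-Dawley rats (180–220 g), three per group, were fasted overnight. Test compound was dosed i.g. at 20 mg/kg as a suspension in 0.4% sodium carboxymethylcellulose, or i.p. dissolved by sonication in 10% DMSO/40% PEG 300/5% Tween 80/45% saline. Jugular plasma was sampled repeatedly up to 36 h. Samples were mixed with diclofenac sodium, precipitated with acetonitrile, and analysed by LC-MS/MS. Parameters were derived by non-compartmental analysis.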

In series [3] the test system is DENV 2. In words: DENV 2 challenge of AG129 mice. It is filed as in vivo. Particulars: for viral copy numbers in the spleen and liver: i.g., two days post infection, Fig. 2F.
The nature of another series: Water solubility. It is filed as physicochemical.
The next series concerns the target T2, ZIKV NS2B-NS3pro (Zika virus, UniProt Q32ZE1).
T2 sequence (Q32ZE1 with tags, fused parts or gaps DEL1464-1489/Y1490G/V1491G/Y1492G/V1493G/K1494S/T1495G/K1497G/R1498G): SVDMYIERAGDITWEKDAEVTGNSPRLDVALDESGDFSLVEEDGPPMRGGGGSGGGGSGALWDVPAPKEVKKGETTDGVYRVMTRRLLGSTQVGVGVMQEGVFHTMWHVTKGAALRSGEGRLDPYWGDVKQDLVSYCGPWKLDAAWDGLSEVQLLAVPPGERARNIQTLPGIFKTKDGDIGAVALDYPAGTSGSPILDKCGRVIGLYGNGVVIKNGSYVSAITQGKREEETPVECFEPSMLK
The series is described as follows: FRET assay on ZIKV NS2B-NS3pro. Type of series: biochemical.

For a further series, the target named is T3, DENV 2 NS2B-NS3pro (Dengue virus type 2, UniProt P29990).
T3 sequence (P29990 with tags, fused parts or gaps T1441G/I1442G/L1443G/I1444G/R1445S/T1446G/DEL1448-1473/Q1474G/R1475G): T1 sequence (P29990 with tags, fused parts or gaps T1441G/I1442G/L1443G/I1444G/R1445S/T1446G/DEL1448-1473/Q1474G/R1475G/M1488V) with V70M
The series is described as follows: Enzyme kinetic analysis. Type of series: biochemical.

Series [4] relates to DENV 2. In words: Time-of-addition assay. Type of series: cell-based. Particulars: BHK-21 cells. The gist of the method:
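The assay used BHK-21 cells seeded overnight. In the treatment-mode arms, cells were infected at MOI 0.1 for 0–1 h, with compound applied as virus pretreatment for 1 h, cell pretreatment (–1–0 h), post-infection (1–46 h) or full-time (–1–46 h). In the addition-time arms, infection was at MOI 1 for 1 h, with compound added at 0–36 h. Readout at 48 h was supernatant RT-qPCR and IFA, with DMSO and ribavirin as controls.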

For orientation: EC50 means the concentration giving half of the maximal effect. As to `CCOC(=O)c1ccc(C#Cc2ccc3c(c2)C(C)(C)CCS3)nc1` [AGN190168], in the series on DENV 2 [1], the EC50 worked out at 10900 nM and the “SI (CC50/EC50)” value turned out to be 24.15. In addition, in the series on DENV 2 [2], the concentration for a half-maximal effect (EC50) came out at 107 nM.

Regarding `NC(=NCc1ccccc1)NC(=O)c1nc(Cl)c(N)nc1N` [Benzamil hydrochloride], the “binding affinity on NS2B-NS3pro” value on NS2B-NS3pro is “almost no binding affinity”. The EC50 with DENV 2 [1] came out at 368 nM; in the series on DENV 2 [2], 2620 nM. The “SI (CC50/EC50)” value in the series with DENV 2 [1] is listed as 120.85; in the series on DENV 2 [1] (listed as benzamil hydrochloride) it was “greater than 100”.

The IC50 is the point on the concentration scale where inhibition reaches its midpoint. Consider `CC1=NN(c2ccc(C)c(C)c2)C(=O)/C1=N\Nc1cccc(-c2cccc(C(=O)O)c2)c1O` [Eltrombopag], for which the “pharmacokinetics i.p. compared with i.g.” value in the series “Pharmacokinetics in rats” is “better absorption, distribution, and clearance”. Moreover, the “viral copy numbers in the liver, spleen, and kidney” value with DENV 2 [3] (10 or 20 mg/kg, i.g. or i.p., two days post challenge, Fig. 3C) was “reduced the viral copy numbers in the liver, spleen, and kidney in a dose-dependent manner”. Moreover, the “decrease of viral loads in spleen” value with DENV 2 [3] (DENV 2 at 10^7 TCID50) was “more than 1 log”. Besides, in the series on DENV 2 [3] (RT-qPCR, Fig. 3D), the “expression of TNF-α and IL-6 in the blood” value was “inhibited the expression of TNF-α and IL-6”. Also, in the series with DENV 2 [3], the “viral copy numbers in the spleen and liver” value is given as “significantly reduced”. The “inhibitory effect on viral copies by delivery route” value in the series with DENV 2 [3] (i.p. compared with i.g., Fig. 3C) is recorded as “stronger inhibitory effect when delivered via i.p”. For the same compound, the water solubility result in “Water solubility” was “poorly water-soluble”. At ZIKV NS2B-NS3pro, this compound returned a 50% inhibitory concentration (IC50) of 29800 nM. Also, the EC50 in the series with DENV 2 [1] amounted to 316 nM. For the same compound, the EC50 in the series with DENV 2 [2] turned out to be 1460 nM. In addition, on DENV 2 NS2B-NS3pro (varying NS2B-NS3pro, fixed substrate 20 μM, eltrombopag 0, 10 and 20 μM), the “reversibility of binding to DENV2 NS2B-NS3pro” value is recorded as “reversibly binds”. Moreover, the “mode of inhibition with respect to substrate” value at DENV 2 NS2B-NS3pro (varying substrate, NS2B-NS3pro 300 nM, Vmax changes, Km unchanged) is given as “substrate-non-competitive manner”. In addition, in the series on DENV 2 [4] (MOI = 1, RT-qPCR at 48 h), the “inhibition on addition at 36 h or later” value is “reduced inhibition” and the “time of addition following DENV 2 infection with effective inhibition” value is no more than 24 h. Further, the “inhibition when added at the post-infection stage versus full-time treatment” value in the series on DENV 2 [4] (RT-qPCR at 48 h) is on record as “comparable inhibition”. In the series with DENV 2 [4] (pretreatment of virus or of cell), the “effect on the viruses and cells themselves (pretreatment modes)” value was “negligible effect”.

For `Cc1cc(-c2ccc(/N=N/c3ccc4c(S(=O)(=O)O)cc(S(=O)(=O)O)c(N)c4c3O)c(C)c2)ccc1/N=N/c1ccc2c(S(=O)(=O)O)cc(S(=O)(=O)O)c(N)c2c1O` [Evans Blue], the EC50 is 4850 nM with DENV 2 [1] and 337 nM with DENV 2 [2]. Also, the “SI (CC50/EC50)” value in the series on DENV 2 [1] came out at 49.98.

Take `COC(=O)N[C@H](C(=O)N1CC2(CC2)C[C@H]1c1nc(-c2ccc3c(c2)C(F)(F)c2cc(-c4ccc5[nH]c([C@@H]6[C@H]7CC[C@H](C7)N6C(=O)[C@@H](NC(=O)OC)C(C)C)nc5c4)ccc2-3)c[nH]1)C(C)C` [GS-5885]: the “viral copy numbers in the spleen and liver” value in the series on DENV 2 [3] is “no effect”. Besides, the concentration giving a half-maximal response (EC50) with DENV 2 [1] stood at 3320 nM; with DENV 2 [2], 529 nM.

Turning to `COC(=O)N[C@H](C(=O)N1CCC[C@H]1c1nc(-c2ccc3c(c2)O[C@@H](c2ccccc2)n2c-3cc3cc(-c4c[nH]c([C@@H]5CCCN5C(=O)[C@@H](NC(=O)OC)C(C)C)n4)ccc32)c[nH]1)C(C)C` [MK-8742], the “viral copy numbers in the spleen and liver” value with DENV 2 [3] is reported as “no effect”. For the same compound, the EC50 was 45.9 nM in the series on DENV 2 [1] and 161 nM with DENV 2 [2].

`C#CCC(Cc1cnc2nc(N)nc(N)c2n1)c1ccc(C(=O)N[C@@H](CCC(=O)O)C(=O)O)cc1` (stereo partly drawn) [Pralatrexate]: the “binding affinity on NS2B-NS3pro” value at NS2B-NS3pro is recorded as “almost no binding affinity”. The EC50 in the series on DENV 2 [1] was less than 7.6 nM; with DENV 2 [2], less than 70 nM. Besides, the “SI (CC50/EC50)” value in the series on DENV 2 [1] is “>13684.21”; in the series with DENV 2 [1] (listed as pralatrexate), “greater than 100”.

For `NC(=O)c1ncn([C@@H]2O[C@H](CO)[C@@H](O)[C@H]2O)n1` [Ribavirin], in the series on DENV 2 [4] (MOI = 1, RT-qPCR at 48 h), the “time of addition following DENV 2 infection with effective inhibition” value is no more than 12 h.
